ChEMBL document CHEMBL1135911, “Synthesis, biological evaluation, and binding mode of novel 1-[2-(diarylmethoxy)ethyl]-2-methyl-5-nitroimidazoles targeted at the HIV-1 reverse transcriptase” (J Med Chem, 2002)

Experiments:
[1] = system: Human immunodeficiency virus 1; assay: Dose required to achieve 50% protection of MT-4 cells from HIV-1 induced cytopathogenicity; assay type: functional, organism-based; details: Human immunodeficiency virus 1, MT4
Procedure, shortened: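 MT-4 cells (1 × 10^4/well) in RPMI 1640 with 10% FCS were infected with 100 CCID50 of HIV-1 IIIB, with or without serial dilutions of compound (DMSO stock diluted in medium). After 4 days at 37 °C, viable cells were counted by MTT. EC50 is the dose giving 50% protection from virus-induced cytopathicity; mean of at least two experiments.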

MT4 [2] = assay: Dose required to reduce the viability of mock-infected cells by 50%; assay type: functional; details: Homo sapiens
Procedure, shortened: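 Mock-infected MT-4 cells were run in parallel with the antiviral assay: 1 × 10^4 cells/well, serial compound dilutions, 4 days at 37 °C. Viability was read by MTT. CC50 is the dose that reduces viability by 50%; mean of at least two experiments.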

[3] = biological target: Human immunodeficiency virus type 1 reverse transcriptase (Human immunodeficiency virus 1, UniProt Q72547); assay: Dose required to inhibit the HIV-1 Reverse transcriptase activity by 50%
Procedure, shortened: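 Highly purified recombinant wild-type HIV-1 RT, RNA-dependent polymerase activity. Buffer: 50 mM Tris-HCl pH 7.8, 80 mM KCl, 6 mM MgCl2, 1 mM DTT, 0.1 mg/mL BSA. Template/primer: poly(rC)/oligo(dG)12-18 at 0.5 OD260 unit/mL. Substrate: [3H]dGTP (1 Ci/mmol). Incubated 30 min at 37 °C; acid-insoluble radioactivity read on glass fibre filters.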

MT4 [4] = assay: (§1) Selectivity Index (CC50:EC50 Ratio); assay type: functional
[5] = biological target: Human immunodeficiency virus 1; assay: Anti-HIV-1 activity in MT-4 cells
[6] = as §1
Procedure, shortened: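 Ratio of CC50 (MTT viability of mock-infected MT-4 cells) to EC50 (MTT protection of MT-4 cells from HIV-1 IIIB cytopathicity, 100 CCID50, 4 days at 37 °C).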

SMILES | EC50 [1] [µM] | CC50 (MT4 [2]) [µM] | IC50 [3] [µM] | Selectivity index (MT4 [4]) | EC50 [5] [µM] | Selectivity index [6]
Cc1ccccc1C(OCCn1c([N+](=O)[O-])cnc1C)c1ccccc1 (configuration not stated) | 0.2 | 76 | 0.2 | 380 |  | 
Cc1ncc([N+](=O)[O-])n1CCOC(c1ccccc1)c1ccc(Cl)c(Cl)c1 (configuration not stated) | 97 | 200 |  | >2 |  | 
Cc1ncc([N+](=O)[O-])n1CCOC(c1ccccc1)c1ccccc1Cl (configuration not stated) | 0.6 | 52 | 0.6 | 85 |  | 
Cc1ncc([N+](=O)[O-])n1CCOC(c1ccccc1)c1cc(F)cc(F)c1 (configuration not stated) | 1 | > 200 |  | >200 |  | 
COc1ccc(C(OCCn2c([N+](=O)[O-])cnc2C)c2ccccc2)cc1 (configuration not stated) | 86 | > 200 |  | >2 |  | 
Cc1ncc([N+](=O)[O-])n1CCOC(c1ccccc1)c1cccc(-n2cccc2)c1 (configuration not stated) | 14 | > 200 |  | >14 |  | 
Cc1ncc([N+](=O)[O-])n1CCOC(c1ccccc1)c1ccc(-c2ccccc2)cc1 (configuration not stated) |  |  |  |  | 17 | 
CC(=O)Nc1ccc(C(OCCn2c([N+](=O)[O-])cnc2C)c2ccccc2)cc1 (configuration not stated) | > 200 | > 200 |  |  |  | 
Cc1ncc([N+](=O)[O-])n1CCOC(c1ccccc1)c1cc(Cl)cc(Cl)c1 (configuration not stated) | 45 | > 200 |  | >4 |  | 
Cc1ncc([N+](=O)[O-])n1CCOC(c1ccccc1)c1ccc(C(C)(C)C)cc1 (configuration not stated) |  |  |  |  | 3.98 | 
Cc1ncc([N+](=O)[O-])n1CCOC(c1ccccc1)c1ccccc1 | 0.2 | > 200 |  | >1000 |  | 
Cc1ncc([N+](=O)[O-])n1CCOC(c1ccccc1)c1ccc(Cl)cc1 (configuration not stated) |  |  |  |  | 12 | 
Cc1ncc([N+](=O)[O-])n1CCCOC(c1ccccc1)c1ccccc1 | 35 | 96.5 |  | 3 |  | 
Cc1ncc([N+](=O)[O-])n1CCOC(c1ccccc1)c1ccccc1F (configuration not stated) | 0.2 | 63 | 0.4 | 315 |  | 
Cc1ncc([N+](=O)[O-])n1CCOC(c1ccccc1)c1ccc(F)cc1 (configuration not stated) |  |  |  |  | 0.891 | 
Cc1cc(C)cc(C(OCCn2c([N+](=O)[O-])cnc2C)c2ccccc2)c1 (configuration not stated) | 0.4 | 200 |  | >500 |  | 
Cc1ccc(C(OCCn2c([N+](=O)[O-])cnc2C)c2ccccc2)cc1 (configuration not stated) |  |  |  |  | 1.41 | 
Cc1ncc([N+](=O)[O-])n1CCOC(c1ccccc1)c1cccc(Cl)c1 (configuration not stated) | 0.2 | > 200 | 0.5 | >1000 |  | 
Cc1ncc([N+](=O)[O-])n1CCOC(c1ccccc1)c1ccc2ccccc2c1 (configuration not stated) | 106 | > 200 |  | >1.8 |  | 
Cc1ncc([N+](=O)[O-])n1CCOC(c1ccccc1)c1ccc([N+](=O)[O-])cc1 (configuration not stated) | 5 | 111 |  |  |  | 22
Cc1cccc(C(OCCn2c([N+](=O)[O-])cnc2C)c2ccccc2)c1 (configuration not stated) | 0.1 | > 200 | 0.3 | >2000 |  | 
Cc1ncc([N+](=O)[O-])n1CCOC(c1ccccc1)c1cccc(F)c1 (configuration not stated) | 0.1 | > 200 | 0.5 | >2000 |  | 
CC(C)Nc1cccnc1N1CCN(C(=O)c2cc3cc(NS(C)(=O)=O)ccc3[nH]2)CC1 [DELAVIRDINE] | 0.01 | > 30 |  |  |  | 
Cc1ncc([N+](=O)[O-])n1CCOC(c1ccccc1)c1cccc([N+](=O)[O-])c1 (configuration not stated) | 0.6 | 92.5 | 0.3 |  |  | 154
